Assay results: ChEMBL document CHEMBL4699564, “Hit-to-lead optimization and discovery of a potent, and orally bioavailable G protein coupled receptor kinase 2 (GRK2) inhibitor” (Bioorg Med Chem Lett, 2020)
Values belong to the compound of their own block, whether it stands above or below them.

Tests used:
[1] = molecular target: T1, G protein-coupled receptor kinase 5 (Homo sapiens, UniProt P34947); experiment: Binding affinity to GRK5 (unknown origin) by Thermofluor thermal shift assay
[2] = molecular target: T2, Rhodopsin kinase GRK1 (Homo sapiens, UniProt Q15835); experiment: Binding affinity to GRK1 (unknown origin) by Thermofluor thermal shift assay
T2 sequence (Q15835 whole entry): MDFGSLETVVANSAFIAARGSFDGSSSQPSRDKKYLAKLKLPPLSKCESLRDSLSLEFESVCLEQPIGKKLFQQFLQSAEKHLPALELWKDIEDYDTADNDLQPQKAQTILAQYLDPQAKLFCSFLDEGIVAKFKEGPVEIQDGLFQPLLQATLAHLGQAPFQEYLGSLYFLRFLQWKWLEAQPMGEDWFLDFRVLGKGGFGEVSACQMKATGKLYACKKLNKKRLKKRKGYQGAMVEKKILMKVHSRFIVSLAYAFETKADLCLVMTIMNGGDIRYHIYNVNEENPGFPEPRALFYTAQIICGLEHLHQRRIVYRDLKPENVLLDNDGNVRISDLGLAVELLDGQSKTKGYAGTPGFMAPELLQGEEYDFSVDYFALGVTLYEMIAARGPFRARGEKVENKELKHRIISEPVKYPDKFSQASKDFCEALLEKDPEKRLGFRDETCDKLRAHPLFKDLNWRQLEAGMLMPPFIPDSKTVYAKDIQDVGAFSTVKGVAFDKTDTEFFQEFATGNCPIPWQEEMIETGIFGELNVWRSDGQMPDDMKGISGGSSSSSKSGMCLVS

[3] = molecular target: T3, Rhodopsin kinase GRK7 (Homo sapiens, UniProt Q8WTQ7); experiment: Inhibition of human GRK7
T3 sequence (Q8WTQ7 whole entry): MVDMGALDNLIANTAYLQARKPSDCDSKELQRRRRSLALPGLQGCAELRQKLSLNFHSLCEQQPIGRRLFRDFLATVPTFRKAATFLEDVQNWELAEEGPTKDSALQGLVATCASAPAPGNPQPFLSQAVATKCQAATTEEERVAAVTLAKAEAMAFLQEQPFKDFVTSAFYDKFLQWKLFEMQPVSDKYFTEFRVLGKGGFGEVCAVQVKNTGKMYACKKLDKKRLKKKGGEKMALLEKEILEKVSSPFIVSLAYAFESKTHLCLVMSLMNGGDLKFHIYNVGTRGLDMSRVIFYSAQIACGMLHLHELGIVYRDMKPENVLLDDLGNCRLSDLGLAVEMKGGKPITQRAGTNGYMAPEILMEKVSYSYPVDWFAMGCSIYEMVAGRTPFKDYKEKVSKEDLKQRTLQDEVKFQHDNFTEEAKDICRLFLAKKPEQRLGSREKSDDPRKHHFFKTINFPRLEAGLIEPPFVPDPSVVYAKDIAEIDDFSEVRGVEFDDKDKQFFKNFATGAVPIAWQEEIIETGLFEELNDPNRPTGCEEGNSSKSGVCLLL

[4] = molecular target: G protein-coupled receptor kinase 6 (Homo sapiens, UniProt P43250); experiment: Inhibition of human GRK6
Sequence of G protein-coupled receptor kinase 6 (P43250 whole entry): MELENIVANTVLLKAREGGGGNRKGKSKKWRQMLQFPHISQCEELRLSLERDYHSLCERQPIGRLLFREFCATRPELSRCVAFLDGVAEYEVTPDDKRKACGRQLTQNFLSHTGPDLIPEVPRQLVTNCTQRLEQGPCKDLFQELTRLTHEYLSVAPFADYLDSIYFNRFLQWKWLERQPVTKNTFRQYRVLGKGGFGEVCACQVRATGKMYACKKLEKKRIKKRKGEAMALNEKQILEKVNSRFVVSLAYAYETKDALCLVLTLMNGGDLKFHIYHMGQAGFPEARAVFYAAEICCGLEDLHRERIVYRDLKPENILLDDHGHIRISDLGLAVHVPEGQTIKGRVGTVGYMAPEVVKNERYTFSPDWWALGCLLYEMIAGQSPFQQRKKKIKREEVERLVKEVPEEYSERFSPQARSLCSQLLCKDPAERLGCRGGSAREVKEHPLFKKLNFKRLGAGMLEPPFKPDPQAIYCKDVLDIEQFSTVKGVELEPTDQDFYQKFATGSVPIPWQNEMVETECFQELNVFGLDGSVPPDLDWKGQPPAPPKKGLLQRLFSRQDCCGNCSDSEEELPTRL

[5] = Inhibition of protein kinase A (unknown origin); set-up: species or system Homo sapiens
[6] = molecular target: T1, G protein-coupled receptor kinase 5; experiment: Inhibition of human GRK5
[7] = molecular target: T2, Rhodopsin kinase GRK1; experiment: Inhibition of human GRK1
[8] = molecular target: Calcium/calmodulin-dependent protein kinase type II subunit beta (Homo sapiens, UniProt Q13554); experiment: Inhibition of human CaMK2beta
Sequence of Calcium/calmodulin-dependent protein kinase type II subunit beta (Q13554 whole entry): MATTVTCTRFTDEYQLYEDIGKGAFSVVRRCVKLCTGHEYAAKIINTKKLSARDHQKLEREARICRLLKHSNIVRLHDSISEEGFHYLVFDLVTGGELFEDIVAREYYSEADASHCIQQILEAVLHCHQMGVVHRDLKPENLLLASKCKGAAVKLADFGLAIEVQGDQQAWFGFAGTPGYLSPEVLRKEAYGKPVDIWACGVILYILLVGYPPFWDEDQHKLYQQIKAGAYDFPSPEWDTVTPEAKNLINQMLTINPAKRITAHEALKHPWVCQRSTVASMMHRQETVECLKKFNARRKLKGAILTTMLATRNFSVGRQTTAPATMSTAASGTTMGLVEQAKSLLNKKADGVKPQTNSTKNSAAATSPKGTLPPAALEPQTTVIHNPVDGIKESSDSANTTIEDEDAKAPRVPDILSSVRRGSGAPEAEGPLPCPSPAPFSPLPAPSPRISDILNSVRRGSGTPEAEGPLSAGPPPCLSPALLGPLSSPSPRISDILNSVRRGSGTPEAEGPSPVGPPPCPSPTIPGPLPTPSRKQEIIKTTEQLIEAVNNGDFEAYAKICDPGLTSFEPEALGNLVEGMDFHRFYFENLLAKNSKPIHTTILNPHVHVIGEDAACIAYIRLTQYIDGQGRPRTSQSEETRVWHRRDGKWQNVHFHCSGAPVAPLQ

[9] = molecular target: RAC-alpha serine/threonine-protein kinase (Homo sapiens, UniProt P31749); experiment: Inhibition of human PKBalpha
Sequence of RAC-alpha serine/threonine-protein kinase (P31749 whole entry): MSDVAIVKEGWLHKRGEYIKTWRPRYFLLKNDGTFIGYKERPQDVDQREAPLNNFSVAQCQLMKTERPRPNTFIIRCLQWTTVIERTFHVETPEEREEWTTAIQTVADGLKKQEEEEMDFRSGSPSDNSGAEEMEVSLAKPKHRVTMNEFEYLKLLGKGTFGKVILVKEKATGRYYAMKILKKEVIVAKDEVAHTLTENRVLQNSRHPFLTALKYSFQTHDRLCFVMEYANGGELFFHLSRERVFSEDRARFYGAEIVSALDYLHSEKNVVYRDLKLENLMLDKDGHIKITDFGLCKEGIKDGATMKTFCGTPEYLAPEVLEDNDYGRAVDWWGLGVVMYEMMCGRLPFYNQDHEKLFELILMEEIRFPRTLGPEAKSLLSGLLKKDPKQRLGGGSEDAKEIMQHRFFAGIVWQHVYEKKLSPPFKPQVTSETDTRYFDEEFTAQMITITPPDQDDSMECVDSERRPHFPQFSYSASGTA

[10] = Apparent permeability across apical to basal side in MDCK-MDR1 cells; assay type: ADME, cell-based, Canis lupus familiaris; settings: dog
[11] = molecular target: Ribosomal protein S6 kinase alpha-1 (Homo sapiens, UniProt Q15418); experiment: Inhibition of RSK1 (unknown origin)
Sequence of Ribosomal protein S6 kinase alpha-1 (Q15418 whole entry): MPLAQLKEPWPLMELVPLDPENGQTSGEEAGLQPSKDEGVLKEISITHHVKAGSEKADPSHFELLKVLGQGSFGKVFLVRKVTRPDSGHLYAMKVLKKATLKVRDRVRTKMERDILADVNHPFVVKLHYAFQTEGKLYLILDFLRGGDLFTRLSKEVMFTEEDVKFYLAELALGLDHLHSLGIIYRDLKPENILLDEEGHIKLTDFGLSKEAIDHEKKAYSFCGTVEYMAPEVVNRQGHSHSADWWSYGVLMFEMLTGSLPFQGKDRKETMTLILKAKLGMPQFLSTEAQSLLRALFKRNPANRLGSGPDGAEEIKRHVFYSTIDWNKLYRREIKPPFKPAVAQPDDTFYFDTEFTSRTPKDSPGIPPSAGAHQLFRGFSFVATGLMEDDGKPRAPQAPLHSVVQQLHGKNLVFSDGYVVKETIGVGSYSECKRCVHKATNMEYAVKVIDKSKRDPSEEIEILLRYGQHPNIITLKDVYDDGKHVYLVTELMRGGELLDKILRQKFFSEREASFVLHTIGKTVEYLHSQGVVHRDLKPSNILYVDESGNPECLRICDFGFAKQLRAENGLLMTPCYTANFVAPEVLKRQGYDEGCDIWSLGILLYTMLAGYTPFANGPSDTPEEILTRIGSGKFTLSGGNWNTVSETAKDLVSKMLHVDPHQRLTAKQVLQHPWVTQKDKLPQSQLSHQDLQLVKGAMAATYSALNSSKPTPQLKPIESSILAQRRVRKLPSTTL

[12] = molecular target: Protein kinase C beta type (Homo sapiens, UniProt P05771); experiment: Inhibition of human PKCbeta1
[13] = molecular target: Protein kinase C alpha type (Homo sapiens, UniProt P17252); experiment: Inhibition of human PKCalpha
[14] = molecular target: Rho-associated protein kinase 1 (Homo sapiens, UniProt Q13464); experiment: Inhibition of human ROCK1
Sequence of Rho-associated protein kinase 1 (Q13464 whole entry): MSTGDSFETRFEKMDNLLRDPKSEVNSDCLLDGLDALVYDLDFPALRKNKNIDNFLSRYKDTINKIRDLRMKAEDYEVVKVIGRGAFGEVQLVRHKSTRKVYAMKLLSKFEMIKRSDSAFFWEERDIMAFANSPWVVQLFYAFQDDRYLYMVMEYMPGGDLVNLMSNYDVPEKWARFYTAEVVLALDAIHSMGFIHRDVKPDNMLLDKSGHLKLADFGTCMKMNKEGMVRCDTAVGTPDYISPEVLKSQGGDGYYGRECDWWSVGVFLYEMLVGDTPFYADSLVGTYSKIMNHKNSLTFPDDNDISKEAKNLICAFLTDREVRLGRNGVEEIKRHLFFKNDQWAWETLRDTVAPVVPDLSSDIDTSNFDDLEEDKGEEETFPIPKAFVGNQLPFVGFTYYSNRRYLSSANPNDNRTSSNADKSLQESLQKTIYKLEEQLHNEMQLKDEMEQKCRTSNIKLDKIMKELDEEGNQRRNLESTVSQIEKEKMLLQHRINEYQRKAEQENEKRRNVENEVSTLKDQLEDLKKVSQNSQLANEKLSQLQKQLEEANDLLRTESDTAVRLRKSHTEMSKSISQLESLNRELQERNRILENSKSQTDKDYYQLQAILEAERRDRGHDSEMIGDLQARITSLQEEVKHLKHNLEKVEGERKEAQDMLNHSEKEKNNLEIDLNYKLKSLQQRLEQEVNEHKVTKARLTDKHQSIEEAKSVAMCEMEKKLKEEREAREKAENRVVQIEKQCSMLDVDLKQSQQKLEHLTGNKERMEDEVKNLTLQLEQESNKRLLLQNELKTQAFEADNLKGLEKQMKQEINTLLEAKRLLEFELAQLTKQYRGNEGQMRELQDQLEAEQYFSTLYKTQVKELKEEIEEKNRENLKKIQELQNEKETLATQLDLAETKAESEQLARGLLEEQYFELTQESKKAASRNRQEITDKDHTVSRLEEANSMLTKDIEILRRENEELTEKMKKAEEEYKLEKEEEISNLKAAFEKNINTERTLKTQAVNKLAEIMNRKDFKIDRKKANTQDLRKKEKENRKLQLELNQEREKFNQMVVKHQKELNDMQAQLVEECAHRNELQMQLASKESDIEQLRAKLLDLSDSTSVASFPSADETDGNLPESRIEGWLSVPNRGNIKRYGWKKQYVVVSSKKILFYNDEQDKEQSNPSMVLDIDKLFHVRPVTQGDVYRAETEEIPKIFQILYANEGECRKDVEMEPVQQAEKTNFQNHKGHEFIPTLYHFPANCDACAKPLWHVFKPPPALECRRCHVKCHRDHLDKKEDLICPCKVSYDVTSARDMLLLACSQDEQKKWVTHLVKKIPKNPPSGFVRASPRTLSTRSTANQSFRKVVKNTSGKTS

[15] = molecular target: T4, Aurora kinase A (Homo sapiens, UniProt O14965); experiment: Inhibition of human Aurora A
T4 sequence (O14965 whole entry): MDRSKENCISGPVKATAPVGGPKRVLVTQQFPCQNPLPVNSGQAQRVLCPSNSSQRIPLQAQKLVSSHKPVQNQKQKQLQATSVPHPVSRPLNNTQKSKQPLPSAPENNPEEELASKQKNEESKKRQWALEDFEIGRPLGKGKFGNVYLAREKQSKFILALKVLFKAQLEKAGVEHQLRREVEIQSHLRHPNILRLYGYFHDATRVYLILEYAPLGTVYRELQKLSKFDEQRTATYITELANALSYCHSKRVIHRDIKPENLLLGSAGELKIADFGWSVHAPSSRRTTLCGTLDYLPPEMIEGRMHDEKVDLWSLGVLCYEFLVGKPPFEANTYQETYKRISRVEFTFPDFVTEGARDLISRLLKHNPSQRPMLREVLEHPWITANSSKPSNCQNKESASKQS

[16] = Half life in C57BL mouse at 10 mg/kg, po administered as single dose; assay type: ADME, organism-based; settings: in vivo
In short: (§1)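 C57BL mice given a single dose, 2 mg/kg i.v. or 10 mg/kg p.o., both formulated in 20% HPbCD. Plasma concentration–time profiles gave clearance, Vdss, terminal half-lives, Cmax, tmax, oral AUC and bioavailability.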

[17] = Volume of distribution at steady state in C57BL mouse at 2 mg/kg, iv or 10 mg/kg, po administered as single dose; assay type: ADME, organism-based; settings: in vivo, read-out: Vdss; in short: as §1
[18] = Oral bioavailability in C57BL mouse at 10 mg/kg administered as single dose; assay type: ADME, organism-based; settings: in vivo; in short: as §1
[19] = Tmax in C57BL mouse at 2 mg/kg, iv or 10 mg/kg, po administered as single dose; assay type: ADME, organism-based; settings: in vivo; in short: as §1
[20] = Half life in C57BL mouse at 2 mg/kg, iv administered as single dose; assay type: ADME, organism-based; settings: in vivo; in short: as §1
[21] = Plasma clearance in C57BL mouse at 2 mg/kg, iv or 10 mg/kg, po administered as single dose; assay type: ADME, organism-based; in short: as §1
[22] = Cmax in C57BL mouse at 2 mg/kg, iv or 10 mg/kg, po administered as single dose; assay type: ADME, organism-based; set-up: dose 10 mg/kg; settings: in vivo; in short: as §1

T1 sequence (P34947 whole entry): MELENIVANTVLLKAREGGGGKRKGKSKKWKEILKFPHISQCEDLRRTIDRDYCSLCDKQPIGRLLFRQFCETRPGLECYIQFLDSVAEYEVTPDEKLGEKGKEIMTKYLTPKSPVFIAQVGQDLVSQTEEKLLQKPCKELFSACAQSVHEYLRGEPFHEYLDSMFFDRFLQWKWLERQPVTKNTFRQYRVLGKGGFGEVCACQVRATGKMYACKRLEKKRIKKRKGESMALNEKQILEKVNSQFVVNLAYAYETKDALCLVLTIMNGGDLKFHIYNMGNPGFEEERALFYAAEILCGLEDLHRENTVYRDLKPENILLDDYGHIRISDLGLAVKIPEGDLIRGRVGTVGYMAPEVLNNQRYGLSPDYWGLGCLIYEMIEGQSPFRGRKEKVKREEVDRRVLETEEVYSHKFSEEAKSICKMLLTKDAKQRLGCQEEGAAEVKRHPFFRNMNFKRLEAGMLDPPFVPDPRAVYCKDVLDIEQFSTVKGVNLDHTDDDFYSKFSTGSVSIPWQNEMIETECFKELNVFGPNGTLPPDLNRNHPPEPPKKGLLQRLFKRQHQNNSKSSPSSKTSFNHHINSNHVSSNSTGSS

Kd [1]: 34.3 µM | Kd [2]: 14.5 µM
SMILES: O=c1c2cc(-c3cn[nH]c3)ccc2ncn1Cc1ccccc1

IC50 [3]: 9.14 µM | IC50 [4]: 3.27 µM | IC50 [5]: 0.855 µM | IC50 [6]: 4.5 µM | IC50 [7]: > 10 µM | IC50 [8]: 3.85 µM | IC50 [9]: 1.45 µM | Papp A→B [10]: 20.6 ×10⁻⁶ cm/s | IC50 [11]: 0.483 µM | IC50 [12]: 9.07 µM | IC50 [13]: > 10 µM | IC50 [14]: 0.246 µM | IC50 [15]: 0.011 µM
SMILES: COc1cccc(Cn2cnc3ccc(-c4cn[nH]c4)cc3c2=O)c1

IC50 [3]: > 10 µM | IC50 [4]: > 10 µM | IC50 [5]: 4.88 µM | IC50 [6]: > 10 µM | half-life [16]: 2.41 h | Vd [17]: 2.01 L/kg | IC50 [7]: > 10 µM | IC50 [8]: > 10 µM | bioavailability [18]: 65.3% | Tmax [19]: 0.83 h | IC50 [9]: > 10 µM | Papp A→B [10]: 53.2 ×10⁻⁶ cm/s | IC50 [11]: 3.15 µM | IC50 [12]: > 10 µM | IC50 [13]: > 10 µM | IC50 [14]: 1.27 µM | half-life [20]: 1.01 h | clearance [21]: 29.1 mL/min/kg | Cmax [22]: 4.96 µM | IC50 [15]: 0.137 µM
SMILES: COc1cccc(Cn2ncc3ccc(-c4cn[nH]c4)cc3c2=O)c1

Papp A→B [10]: 7.73 ×10⁻⁶ cm/s
SMILES: O=c1c2cc(-c3cn[nH]c3)ccc2ncn1Cc1cccc(Oc2ccc(F)cc2)c1

Papp A→B [10]: 24.2 ×10⁻⁶ cm/s
SMILES: O=c1c2cc(-c3cn[nH]c3)ccc2ncn1Cc1cccc(OC(F)F)c1

Papp A→B [10]: 37.8 ×10⁻⁶ cm/s
SMILES: COc1cccc([C@@H](C)n2cnc3ccc(-c4cn[nH]c4)cc3c2=O)c1

Papp A→B [10]: 12.3 ×10⁻⁶ cm/s
SMILES: COc1ccc(Cn2cnc3ccc(-c4cn[nH]c4)cc3c2=O)cc1F

Papp A→B [10]: < 0.34 ×10⁻⁶ cm/s
SMILES: CNCCC(c1cccc(OC)c1)n1cnc2ccc(-c3cn[nH]c3)cc2c1=O (racemic)

More lines, now with the values behind:

SMILES: O=c1c2cc(-c3ccncc3)ccc2ncn1Cc1ccccc1
Kd [1]: > 83.3 µM | Kd [2]: > 83.3 µM

SMILES: O=C(NCc1c(F)cccc1F)c1cccc(Cn2cnc3ccc(-c4cn[nH]c4)cc3c2=O)c1
Papp A→B [10]: 0.85 ×10⁻⁶ cm/s

SMILES: COc1cc(Cn2cnc3ccc(-c4cn[nH]c4)cc3c2=O)ccc1F
Papp A→B [10]: 10.1 ×10⁻⁶ cm/s

SMILES: O=C(NCc1ccc(F)cc1)c1cccc(Cn2cnc3ccc(-c4cn[nH]c4)cc3c2=O)c1
Papp A→B [10]: 0.57 ×10⁻⁶ cm/s

SMILES: O=c1c2cc(-c3cncnc3)ccc2ncn1Cc1ccccc1
Kd [1]: > 83.3 µM | Kd [2]: > 83.3 µM

SMILES: O=C(Nc1ccc(F)cc1)c1cccc(Cn2cnc3ccc(-c4cn[nH]c4)cc3c2=O)c1
Papp A→B [10]: 0.44 ×10⁻⁶ cm/s

SMILES: O=c1c2ccc(-c3cn[nH]c3)cc2ncn1Cc1ccccc1
Kd [1]: > 83.3 µM | Kd [2]: 47.6 µM

SMILES: O=C(NCc1c(F)cccc1F)c1ccc(Cn2cnc3ccc(-c4cn[nH]c4)cc3c2=O)cc1
Papp A→B [10]: 0.66 ×10⁻⁶ cm/s

SMILES: O=c1c2cc(-c3ccn[nH]3)ccc2ncn1Cc1ccccc1
Kd [1]: > 83.3 µM | Kd [2]: > 83.3 µM
